In brackets after ≈: the same amount, converted by molar mass.
Legend:
Fusarium solani [1] = assay: Antifungal activity against Fusarium solani by EUCAST method; format: functional
Curvularia australiensis [2] = assay: Antifungal activity against Bipolaris australiensis; format: functional
Outline: (§1)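 Dematiaceous fungi were tested by the EUCAST spore-forming mold reference procedure: flat-bottom microdilution plates, RPMI 1640 plus 2% glucose, inoculum 2 × 105 to 5 × 10^5 CFU/ml. Endpoints were read visually at 24 and 48 h. Polyenes and azoles: 100% growth reduction vs drug-free control. CPF: minimum effective concentration. Run in duplicate and repeated twice.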

Pichia kudriavzevii [3] = assay: Antifungal activity against Candida krusei by EUCAST method; format: functional
Outline: (§2)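 Broth microdilution in flat-bottom plates in RPMI 1640 with 2% glucose; inoculum 0.5 × 105 to 2.5 × 10^5 CFU/ml. MICs were read spectrophotometrically at 24 h. AMB endpoint: ≥90% growth reduction vs drug-free control well. Azole and CPF endpoint: 50% reduction in optical density. MFC was taken as the lowest concentration giving 99% killing.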

Mucor hiemalis = assay: Antifungal activity against Mucor hiemalis; format: functional
Rhizopus arrhizus [4] = assay: Antifungal activity against Rhizopus oryzae by EUCAST method; format: functional
Outline: (§3)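 Broth microdilution following the EUCAST reference procedure for spore-forming moulds, in flat-bottom plates with RPMI 1640 plus 2% glucose. Inoculum was 2 × 10^5 to 5 × 10^5 CFU/ml. MICs were read visually at 24 and 48 h as 100% growth reduction versus a drug-free control for polyenes and azoles. MEC was used for caspofungin. Tests were run in duplicate and repeated twice.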

Talaromyces marneffei [5] = assay: Antifungal activity against Penicillium marneffei; format: functional
Candida parapsilosis [6] = assay: Antifungal activity against Candida parapsilosis by EUCAST method; format: functional; conditions: Lodderomyces parapsilosis; outline: as §2
Cryptococcus gattii [7] = assay: Antifungal activity against Cryptococcus neoformans var. gattii; format: functional, Cryptococcus bacillisporus
Outline: (§4)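 EUCAST yeast microdilution, modified for nonfermentative yeasts: plates were sealed and agitated at 350 rpm and 30°C for 48 h.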

Fusarium solani [8] = assay: Antifungal activity against Fusarium solani; format: functional
Aspergillus niger [9] = assay: Antifungal activity against Aspergillus niger; format: functional
Aspergillus terreus [10] = assay: Antifungal activity against Aspergillus terreus by EUCAST method; format: functional
Candida albicans [11] = assay: Antifungal activity against Candida albicans by EUCAST method; format: functional; outline: as §2
Scedosporium apiospermum [12] = assay: Antifungal activity against Scedosporium apiospermum; format: functional; outline: as §3
[13] = tested on: Meyerozyma guilliermondii; assay: Antifungal activity against Candida guilliermondii; format: functional; outline: as §2
Geotrichum candidum [14] = assay: Antifungal activity against Geotrichum candidum by EUCAST method; format: functional
Lichtheimia corymbifera [15] = assay: Antifungal activity against Absidia corymbifera; format: functional
Geotrichum candidum [16] = assay: Antifungal activity against Geotrichum candidum; format: functional
Nakaseomyces glabratus [17] = assay: Antifungal activity against Candida glabrata by EUCAST method; format: functional; outline: as §2
Aspergillus flavus [18] = assay: Antifungal activity against Aspergillus flavus; format: functional
[19] = Antifungal activity against Cryptococcus neoformans var. neoformans; format: functional; conditions: Cryptococcus deneoformans; outline: as §4
[20] = Antifungal activity against Rhizopus microsporus var. oligosporus; format: functional; outline: as §3
Lomentospora prolificans = assay: Antifungal activity against Scedosporium prolificans; format: functional; outline: as §3
Cunninghamella [21] = assay: Antifungal activity against Cunninghamella species by EUCAST method; format: functional
Trichosporon asahii [22] = assay: Antifungal activity against Trichosporon asahii by EUCAST method; format: functional
Outline: (§5)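 Nonfermentative yeasts were tested by the EUCAST microdilution recommendations with one change: plates were sealed and agitated at 350 rpm and 30°C for 48 h.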

Curvularia lunata [23] = assay: Antifungal activity against Curvularia lunata; format: functional
Candida tropicalis [24] = assay: Antifungal activity against Candida tropicalis; format: functional; outline: as §2
Pichia kudriavzevii [25] = assay: Antifungal activity against Candida krusei; format: functional
Outline: (§6)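 EUCAST broth microdilution for yeasts in flat-bottom plates, RPMI 1640 with 2% glucose, inoculum 0.5 × 105 to 2.5 × 10^5 CFU/ml. […] MFC is the lowest concentration giving 99% killing.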

Curvularia australiensis [26] = assay: Antifungal activity against Bipolaris australiensis by EUCAST method; format: functional; outline: as §1
Rhizomucor = assay: Antifungal activity against Rhizomucor species; format: functional
Cunninghamella [27] = assay: Antifungal activity against Cunninghamella species; format: functional
Candida albicans [28] = assay: Antifungal activity against Candida albicans; format: functional; outline: as §2
Rhizopus arrhizus [29] = assay: Antifungal activity against Rhizopus oryzae; format: functional; outline: as §3
[30] = Antifungal activity against Cryptococcus neoformans var. neoformans by EUCAST method; format: functional; conditions: Cryptococcus deneoformans; outline: as §4
Penicillium sp. [31] = assay: Antifungal activity against Penicillium species by EUCAST method; format: functional
Aspergillus terreus [32] = assay: Antifungal activity against Aspergillus terreus; format: functional
Talaromyces marneffei [33] = assay: Antifungal activity against Penicillium marneffei by EUCAST method; format: functional
Rhizopus = assay: Antifungal activity against Rhizopus species; format: functional; outline: as §3
Sporothrix schenckii [34] = assay: Antifungal activity against Sporothrix schenckii by EUCAST method; format: functional; outline: as §3
Absidia = assay: Antifungal activity against Absidia species; format: functional
Clavispora lusitaniae [35] = assay: Antifungal activity against Candida lusitaniae by EUCAST method; format: functional; outline: as §2
Trichosporon inkin [36] = assay: Antifungal activity against Trichosporon inkin by EUCAST method; format: functional; outline: as §5
Aspergillus fumigatus [37] = assay: Antifungal activity against Aspergillus fumigatus by EUCAST method; format: functional
Aspergillus fumigatus [38] = assay: Antifungal activity against Aspergillus fumigatus; format: functional
Candida tropicalis [39] = assay: Antifungal activity against Candida tropicalis by EUCAST method; format: functional; outline: as §2
Clavispora lusitaniae [40] = assay: Antifungal activity against Candida lusitaniae; format: functional; outline: as §2
Lichtheimia corymbifera [41] = assay: Antifungal activity against Absidia corymbifera by EUCAST method; format: functional
Penicillium sp. [42] = assay: Antifungal activity against Penicillium species; format: functional
Trichosporon inkin [43] = assay: Antifungal activity against Trichosporon inkin; format: functional; outline: as §5
Sporothrix schenckii [44] = assay: Antifungal activity against Sporothrix schenckii; format: functional; outline: as §3
Cryptococcus gattii [45] = assay: Antifungal activity against Cryptococcus neoformans var. gattii by EUCAST method; format: functional, Cryptococcus bacillisporus; outline: as §4
Candida parapsilosis [46] = assay: Antifungal activity against Candida parapsilosis; format: functional; conditions: Lodderomyces parapsilosis; outline: as §2
Aspergillus flavus [47] = assay: Antifungal activity against Aspergillus flavus by EUCAST method; format: functional
Fusarium oxysporum [48] = assay: Antifungal activity against Fusarium oxysporum; format: functional
Saccharomyces cerevisiae [49] = assay: Antifungal activity against Saccharomyces cerevisiae; format: functional
Outline: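 Broth microdilution following EUCAST for fermentative yeasts, in flat-bottom plates with RPMI 1640 plus 2% glucose. Inoculum was 0.5 × 10^5 to 2.5 × 10^5 CFU/ml. End points were read spectrophotometrically at 24 h: ≥90% growth reduction versus a drug-free control for amphotericin B, and 50% OD reduction for azoles and caspofungin. MFC was the lowest concentration giving 99% killing.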

Mucor [50] = assay: Antifungal activity against Mucor species by EUCAST method; format: functional
Trichosporon asahii [51] = assay: Antifungal activity against Trichosporon asahii; format: functional; outline: as §5
[52] = Antifungal activity against Rhinocladiella aquaspersa by EUCAST method; format: functional; outline: as §1
Fusarium oxysporum [53] = assay: Antifungal activity against Fusarium oxysporum by EUCAST method; format: functional
Saccharomyces cerevisiae [54] = assay: Antifungal activity against Saccharomyces cerevisiae by EUCAST method; format: functional; outline: as §6
[55] = tested on: Meyerozyma guilliermondii; assay: Antifungal activity against Candida guilliermondii by EUCAST method; format: functional; outline: as §2
Scedosporium apiospermum [56] = assay: Antifungal activity against Scedosporium apiospermum by EUCAST method; format: functional; outline: as §3
[57] = Antifungal activity against Rhinocladiella aquaspersa; format: functional; outline: as §1
Aspergillus niger [58] = assay: Antifungal activity against Aspergillus niger by EUCAST method; format: functional
Mucor [59] = assay: Antifungal activity against Mucor species; format: functional
Curvularia lunata [60] = assay: Antifungal activity against Curvularia lunata by EUCAST method; format: functional; outline: as §1
Nakaseomyces glabratus [61] = assay: Antifungal activity against Candida glabrata; format: functional; outline: as §2

CCC(C)n1ncn(-c2ccc(N3CCN(c4ccc(OCC5COC(Cn6cncn6)(c6ccc(Cl)cc6Cl)O5)cc4)CC3)cc2)c1=O (stereo unspecified) [ITRACONAZOLE]
MIC (Fusarium solani [1]): 6 µg/mL (≈ 8.5 µM) | MFC (Curvularia australiensis [2]): 0.5 µg/mL (≈ 0.709 µM) | MIC (Pichia kudriavzevii [3]): 1.1 µg/mL (≈ 1.56 µM) | MFC (Mucor hiemalis): > 8 µg/mL | MIC (Rhizopus arrhizus [4]): 4 µg/mL (≈ 5.67 µM) | MFC (Talaromyces marneffei [5]): 0.25 µg/mL (≈ 0.354 µM) | MIC (Candida parapsilosis [6]): 0.32 µg/mL (≈ 0.453 µM) | MFC (Cryptococcus gattii [7]): 0.5 µg/mL (≈ 0.709 µM) | MFC (Fusarium solani [8]): > 8 µg/mL | MFC (Aspergillus niger [9]): > 4 µg/mL | MIC (Aspergillus terreus [10]): 0.58 µg/mL (≈ 0.822 µM) | MIC (Candida albicans [11]): 0.23 µg/mL (≈ 0.326 µM) | MFC (Scedosporium apiospermum [12]): > 4 µg/mL | MFC [13]: 2 µg/mL (≈ 2.83 µM) | MIC (Geotrichum candidum [14]): 1.45 µg/mL (≈ 2.05 µM) | MFC (Lichtheimia corymbifera [15]): > 2 µg/mL | MFC (Geotrichum candidum [16]): > 8 µg/mL | MIC (Nakaseomyces glabratus [17]): 0.83 µg/mL (≈ 1.18 µM) | MFC (Aspergillus flavus [18]): 0.5 µg/mL (≈ 0.709 µM) | MFC [19]: 0.5 µg/mL (≈ 0.709 µM) | MFC [20]: > 8 µg/mL | MFC (Lomentospora prolificans): > 8 µg/mL | MIC (Cunninghamella [21]): 1.75 µg/mL (≈ 2.48 µM) | MIC (Trichosporon asahii [22]): 0.17 µg/mL (≈ 0.241 µM) | MFC (Curvularia lunata [23]): 0.5 µg/mL (≈ 0.709 µM) | MFC (Candida tropicalis [24]): > 0.25 µg/mL | MFC (Pichia kudriavzevii [25]): 0.5 µg/mL (≈ 0.709 µM) | MIC (Curvularia australiensis [26]): 0.12 µg/mL (≈ 0.17 µM) | MFC (Rhizomucor): > 2 µg/mL | MFC (Cunninghamella [27]): 4 µg/mL (≈ 5.67 µM) | MFC (Candida albicans [28]): 0.06 µg/mL (≈ 0.085 µM) | MFC (Rhizopus arrhizus [29]): > 8 µg/mL | MIC [30]: 0.11 µg/mL (≈ 0.156 µM) | MIC (Penicillium sp. [31]): 4.25 µg/mL (≈ 6.02 µM) | MFC (Aspergillus terreus [32]): 0.5 µg/mL (≈ 0.709 µM) | MIC (Talaromyces marneffei [33]): 0.25 µg/mL (≈ 0.354 µM) | MFC (Rhizopus): > 4 µg/mL | MIC (Sporothrix schenckii [34]): 0.12 µg/mL (≈ 0.17 µM) | MFC (Absidia): > 2 µg/mL | MIC (Clavispora lusitaniae [35]): 0.07 µg/mL (≈ 0.0992 µM) | MIC (Trichosporon inkin [36]): 0.21 µg/mL (≈ 0.298 µM) | MIC (Aspergillus fumigatus [37]): 0.46 µg/mL (≈ 0.652 µM) | MFC (Aspergillus fumigatus [38]): 2 µg/mL (≈ 2.83 µM) | MIC (Candida tropicalis [39]): 0.56 µg/mL (≈ 0.794 µM) | MFC (Clavispora lusitaniae [40]): 0.25 µg/mL (≈ 0.354 µM) | MIC (Lichtheimia corymbifera [41]): 2.5 µg/mL (≈ 3.54 µM) | MFC (Penicillium sp. [42]): > 2 µg/mL | MFC (Trichosporon inkin [43]): 0.25 µg/mL (≈ 0.354 µM) | MFC (Sporothrix schenckii [44]): 0.5 µg/mL (≈ 0.709 µM) | MIC (Cryptococcus gattii [45]): 0.22 µg/mL (≈ 0.312 µM) | MFC (Candida parapsilosis [46]): 0.06 µg/mL (≈ 0.085 µM) | MIC (Aspergillus flavus [47]): 0.59 µg/mL (≈ 0.836 µM) | MFC (Fusarium oxysporum [48]): 0.25 µg/mL (≈ 0.354 µM) | MFC (Saccharomyces cerevisiae [49]): > 4 µg/mL | MIC (Mucor [50]): 4.36 µg/mL (≈ 6.18 µM) | MFC (Trichosporon asahii [51]): > 4 µg/mL | MIC [52]: 0.12 µg/mL (≈ 0.17 µM) | MIC (Fusarium oxysporum [53]): 4.5 µg/mL (≈ 6.38 µM) | MIC (Saccharomyces cerevisiae [54]): 2 µg/mL (≈ 2.83 µM) | MIC [55]: 0.87 µg/mL (≈ 1.23 µM) | MIC (Scedosporium apiospermum [56]): 2.66 µg/mL (≈ 3.77 µM) | MFC [57]: 0.5 µg/mL (≈ 0.709 µM) | MIC (Aspergillus niger [58]): 0.98 µg/mL (≈ 1.39 µM) | MFC (Mucor [59]): > 4 µg/mL | MIC (Curvularia lunata [60]): 0.03 µg/mL (≈ 0.0425 µM) | MFC (Nakaseomyces glabratus [61]): > 4 µg/mL

Source: ChEMBL document CHEMBL1275524, “Activities of antifungal agents against yeasts and filamentous fungi: assessment according to the methodology of the European Committee on Antimicrobial Susceptibility Testing” (2008)
